# Assay outcomes from PubChem.
# Shown are actives, neighbours in structure and some others; about 2% of the full set was active somewhere.
# XiGFP reactiv: activators of X-chromosome reactivation in mouse fibroblasts. XiGFP mouse fibroblasts, % GFP-positive cells imaging, 3 d; cells co-treated with 5-aza-dC sensitizer; scaled so ellipticine positive control = 100%. activation, % at 7.58 µM. 360,000 tested, 0.055% active. AID 743238;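 active = mean normalized replicate activation at least 10% and every replicate at or above 10%; inconclusive = only one of the two criteria met; inactive = mean below 10% and not all replicates reach 10%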;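 note: 0% = median of on-plate neutral control wells and 100% = ellipticine 6 µM median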
#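 Assay system: SV40-immortalized XiGFP fibroblast cells, line 68-5-11; buffer or medium: DMEM plus 5-aza-dC sensitizer; compound: one concentration, pinned; timing: compounds 3 days, fix/stain 15 min at room temperature; benchmarks: positive control ellipticine, 6 µM final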
# CASP6 VEID inh: blocks human caspase-6 cleavage activity. purified caspase-6, Z-VEID-R110 cleavage fluorescence. AID 686996. 350,000 tested, 0.53% active. P55212. inhibition, % at 12.5 µM;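 active = mean inhibition across replicates at least about 35%, with every replicate also reaching that limit, limit read from the data; inconclusive = only one of the two criteria met; inactive = neither criterion met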;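 note: 0% = median of neutral control wells and 100% = no fluorescence left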
# Target sequence (P55212 24-179 limits assumed): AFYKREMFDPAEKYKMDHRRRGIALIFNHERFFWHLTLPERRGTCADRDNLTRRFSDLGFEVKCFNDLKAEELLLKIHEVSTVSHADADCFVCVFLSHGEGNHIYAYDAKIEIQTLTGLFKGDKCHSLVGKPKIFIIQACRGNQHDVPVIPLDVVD
# Target sequence (P55212 194-293 limits assumed): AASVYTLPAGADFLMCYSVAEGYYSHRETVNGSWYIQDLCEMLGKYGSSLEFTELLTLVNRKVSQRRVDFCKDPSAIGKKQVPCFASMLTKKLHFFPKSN
# FN deposit inh: fibronectin deposition inhibition; AH1F fibroblasts, Alexa488-fibronectin deposition fluorescence, overnight; inhibition, % at 12.6 µM; 350,000 tested, 0.086% active; AID 743247;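 active = mean inhibition across replicates of 30% or more, regardless of how many single replicates reach that level; inconclusive = mean under 30% yet at least half of replicates reach 30%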;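 note: positive control wells lacked labelled fibronectin entirely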
#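 Schedule: 1 h cell adhesion before compound, then overnight fibronectin incubation; test system: AH1F fibroblast monolayer depositing Alexa488-labelled fibronectin into matrix; quantity: 10000 AH1F cells per well; probe or stimulus: fluorescent fibronectin at 24 nM final; signal: fluorescence, ex 485 nm, em 525 nm; evaluation: percent inhibition as loss of matrix-bound fibronectin fluorescence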
# CaV13 FRET inh: Disruptors of the CACNA1D IQ motif to Ca2+-dependent inactivation inhibitor domain association, primary screening, Förster resonance energy transfer in intact living … | inhibition, % at 12.3 µM | HEK cells, CFP/YFP FRET ICDI-IQ, plate reader, 10 min; percent FRET-ratio fall versus neutral wells | AID 743397 | 340,000 tested, 0.098% active;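 active = mean replicate inhibition of at least 30% and at least 1% of replicates passing that level; inconclusive = only one of the two criteria is met; inactive = neither criterion is met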;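 note: 0% = median of the neutral control wells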
# DENV2 CPE rescue: inhibitors of DENV2 cytopathic effect | DENV2-infected cells, cytopathic effect rescue, plate reader | CPE inhibition, % at 9.99 µM | 350,000 tested, 1.7% active; in the data active = CPE inhibition above about 20%, passing the limit was not always enough; inconclusive = no clear call, values can overlap the other calls; tested in BHK-21 cells;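 note: 0% = median of neutral control wells and 100% = median of positive control wells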
# * = called active by the depositor; ? = inconclusive; / = no result shown; ! = not confirmed by another sample.
SMILES,XiGFP reactiv,CASP6 VEID inh,FN deposit inh,CaV13 FRET inh,DENV2 CPE rescue
C[C@@H]1CN([C@H](C)CO)C(=O)c2cc(C#CC3CCCC3)cnc2O[C@@H]1CN(C)C(=O)Nc1ccccc1,-1,5,-10,/,-1
Cc1ccc(S(=O)(=O)N(C)C[C@@H]2Oc3cc(C4=CCCC4)ccc3S(=O)(=O)N([C@H](C)CO)C[C@H]2C)cc1,0,0,/,/,79*
COc1ccc(C(=O)N2C[C@@H]3[C@H](c4ccccc42)[C@H](CO)N3C(=O)NC(C)C)cc1,0,1,-2,/,27*
CC(=O)Nc1cc(-c2cccc(NS(C)(=O)=O)c2)cn2c(-c3cccc(C(C)=O)c3)cnc12,0,4,7,-5,33*
Cn1c(=O)c2c(ncn2CC(=O)OCC(=O)c2ccc(OC(F)F)cc2OC(F)F)n(C)c1=O,0,55*,-1,-6,-3
CC(C)[C@H]1COCc2cn(nn2)CCC[C@@H](C)C(=O)N1,0,/,3,/,/
C[C@@H]1CN([C@@H](C)CO)C(=O)Cc2cc(NC(=O)C3CC3)ccc2O[C@H]1CN(C)C(=O)Nc1ccc2c(c1)OCO2,0,1,/,/,6
CN(CC(=O)Nc1ccccc1Cl)C(=O)COC(=O)/C=C/c1cccs1,0,3,-2,-2,-9
O=C(N[C@H]1C=C[C@@H](CC(=O)N2CCN(c3ccccc3)CC2)O[C@H]1CO)c1ccccc1,0,-1,0,/,71*
C[C@H](CO)N1C[C@H](C)[C@@H](CN(C)Cc2ccc(C(=O)O)cc2)Oc2ccc(NC(=O)c3ccncc3)cc2C1=O,0,2,/,/,4
CC(C)CC#Cc1ccc([C@H]2[C@@H](CO)N3CCCCN(C(=O)c4ccc5c(c4)OCO5)C[C@@H]23)cc1,0,-1,/,/,24*
CCCNC(=O)C[C@@H]1CC[C@@H]2[C@H](COc3ccc(NC(=O)COC)cc3C(=O)N2C)O1,0,/,-2,/,?
C[C@H]1CN([C@@H](C)CO)C(=O)c2cc(NC(=O)CCCCCC(=O)Nc3ccccc3N)ccc2O[C@H]1CN(C)Cc1ccc(-c2ccccc2)cc1,0,/,/,/,/
O=C(O)C[C@H]1C[C@@H]2c3cc(NC(=O)Cc4ccncc4)ccc3O[C@@H]2[C@@H](CO)O1,0,1,-2,/,90*
C[C@@H]1CCCCO[C@H](CN(C)Cc2ccc(C(=O)O)cc2)[C@H](C)CN([C@@H](C)CO)C(=O)c2cc(NS(=O)(=O)c3cn(C)cn3)ccc2O1,0,/,/,/,14
CN1CC(=O)N2Cc3[nH]c4ccccc4c3C[C@H]2C1=O,0,45*,-4,-15,3
C[C@@H]1CN([C@@H](C)CO)C(=O)c2ccccc2-c2ccccc2CO[C@@H]1CN(C)S(=O)(=O)c1cn(C)cn1,0,/,14,/,/
CC(=O)N1C[C@@H]2C(c3ccc(Br)cc3)[C@H](C1)N2S(C)(=O)=O (stereo partly drawn),0,/,7,/,/
COc1ccc(NC(=O)N(C)C[C@H]2OCc3cnnn3CCCC(=O)N([C@@H](C)CO)C[C@H]2C)c(OC)c1,0,2,4,-1,26*!
Cc1cc(N2CCCC2)ccc1NC(=O)COc1ccccc1,2,0,-1,-7,-4
CO[C@@H]1CN(C)C(=O)c2ccc(NC(=O)Nc3ccc(Cl)cc3)cc2OC[C@@H](C)NC[C@@H]1C,0,/,-26,/,/
O=C(Cc1ccccn1)N[C@H]1CC[C@H](CCn2cc(-c3cccnc3)nn2)O[C@@H]1CO,0,-3,/,/,58*
O=C(C[C@@H]1C[C@@H]2c3cc(NC(=O)C4CCC4)ccc3O[C@@H]2[C@H](CO)O1)NC1CCCC1,0,0,2,/,1
Cc1ccc2c(c1)c1c3n2CCN(C(=O)CN2CCN(C)CC2)C3CCC1 (stereo not drawn),/,/,8,-4,/
CN(Cc1ccccc1)C(=O)C1CCN(S(=O)(=O)c2ccc3nc4c(c(C(=O)O)c3c2)CCCC4)CC1,0,62*,-10,-2,-4
SMILES,XiGFP reactiv,CASP6 VEID inh,FN deposit inh,CaV13 FRET inh,DENV2 CPE rescue
C[C@@H]1CN([C@@H](C)CO)C(=O)c2cc(C#C[C@@H](C)O)cnc2O[C@@H]1CN(C)CC1CCOCC1,1,-6,-12,/,?
C[C@@H]1CN([C@@H](C)CO)C(=O)c2cc(C#Cc3cccc(F)c3)cnc2O[C@@H]1CN(C)C(=O)C1CCC1,-1,4,/,/,87*
C[C@H](CO)N1C[C@H](C)[C@H](CN(C)S(=O)(=O)c2ccc(Cl)cc2)OCc2cn(nn2)CCCC1=O,0,/,-10,/,/
O=C(CCc1c[nH]c2ccccc12)OCc1cccc([N+](=O)[O-])c1,0,3,3,-3,27*
CC(C)NC(=O)N(C)C[C@@H]1Oc2ccc(NC(=O)CCC(F)(F)F)cc2CC(=O)N([C@H](C)CO)C[C@H]1C,0,1,/,/,1
C[C@@H]1CN([C@@H](C)CO)S(=O)(=O)c2ccc(C#CC3CCCC3)cc2O[C@H]1CN(C)C,1,2,-9,/,22*
O=C(Nc1ccccc1C(F)(F)F)NC1(C(=O)N2CCOCC2)CCCCC1,0,86*,-2,-16,19
Cc1ccc(C2=NC(=O)/C(=C/c3cc(O)c(O)c(Br)c3)S2)cc1,0,79*,-2,-3,?
CC(Oc1cccc(Cl)c1)C(=O)NNC(=O)c1cccnc1 (stereo not drawn),0,-1,31*,-3,-6
O=C(c1ccc2c(c1)OCO2)N1C[C@@H]2[C@H](c3ccccc31)[C@H](CO)N2C(=O)CC1CC1,0,-1,-10,/,7
C[C@H]1CCCCO[C@H](CN(C)C(=O)Nc2ccc(C(F)(F)F)cc2)[C@@H](C)CN([C@@H](C)CO)C(=O)c2cc(NS(=O)(=O)c3cccs3)ccc2O1,0,0,2,/,-19
Cc1ccc(-n2nc3c(c2NC(=O)c2ccco2)CS(=O)C3)c(C)c1 (stereo not drawn),0,9,-6,/,55*
C[C@@H]1CN([C@H](C)CO)C(=O)c2cc(N(C)C)ccc2O[C@@H](C)CCCCO[C@@H]1CN(C)C(=O)CCC(F)(F)F,-1,-4,/,/,106*
C[C@H](NC(=O)C[C@@H]1CC[C@@H](NC(=O)C2CCOCC2)[C@H](CO)O1)c1ccccc1,0,-1,-3,/,-4
O=C(COC(=O)c1ccc([N+](=O)[O-])o1)NCCCc1ccccc1,0,49*,1,-5,0
C[C@@H]1CN([C@H](C)CO)C(=O)c2cc(-c3ccc(F)cc3)cnc2O[C@H]1CN(C)C(=O)Cc1ccccn1,0,-2,-3,/,5
CCCCNS(=O)(=O)c1cc(-c2nn(C)c(=O)c3ccccc23)ccc1C,0,36*,2,-4,-5
CCOC(=O)c1c(C)n(C)c2ccc(OCC(O)CN3CCC(C)CC3)cc12 (stereo not drawn),0,-11,-8,40*,-8
COc1ccc2c3c([nH]c2c1)[C@@H](CO)N(Cc1cccc(F)c1)CC31CN(Cc2ccccn2)C1,0,-6,/,/,39*
COc1ccc(CNC(=O)c2sc(=O)n(Cc3ccc(C)cc3)c2C)cc1OC,0,-6,3,55*,5
O=C(c1ccccc1F)N1C[C@H]2[C@@H](c3ccccc31)[C@H](CO)N2C(=O)c1ccncc1,0,2,-7,/,22*
